The values below come from ChEMBL document CHEMBL4049407, “Positional Scanning Identifies the Molecular Determinants of a High Affinity Multi-Leucine Inhibitor for Furin and PACE4” (J Med Chem, 2017).

Active and inactive are the calls of the source. No rule for the calls is given here. Peptide text beside a SMILES is read from it. * marks the point of attachment. NH(4-amidinobenzyl) = N=C(N)c1ccc(CN*)cc1

One test addresses Furin (Homo sapiens, UniProt P09958). Nature of the test: Inhibition of recombinant human furin expressed in drosophila S2 cells using pyrGlu-Arg-Thr-Lys-Arg-7-amido-4-methylcoumarin as substrate after 60 mins by spectrofluorometry method. The test is classed as cell-based. The procedure, abridged: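 Human recombinant purified furin at 2 units/100 µL (0.54 nM), in 100 mM HEPES pH 7.5, 1 mM CaCl2, 1 mM β-mercaptoethanol, 1.8 mg/mL BSA. His-containing peptides run instead in 20 mM BisTris pH 6.5 with the same additives. Substrate 100 µM, KM 5.04 µM. Inhibitor 1 nM to 10 µM; 60 min at 37°C. Fluorescence ex 370 / em 460 nm. Ki by Morrison equation; triplicate experiments, mean ± SD.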

In test [1] the target is T1, Proprotein convertase subtilisin/kexin type 6 (Homo sapiens, UniProt P29122).
T1 sequence (P29122 whole entry): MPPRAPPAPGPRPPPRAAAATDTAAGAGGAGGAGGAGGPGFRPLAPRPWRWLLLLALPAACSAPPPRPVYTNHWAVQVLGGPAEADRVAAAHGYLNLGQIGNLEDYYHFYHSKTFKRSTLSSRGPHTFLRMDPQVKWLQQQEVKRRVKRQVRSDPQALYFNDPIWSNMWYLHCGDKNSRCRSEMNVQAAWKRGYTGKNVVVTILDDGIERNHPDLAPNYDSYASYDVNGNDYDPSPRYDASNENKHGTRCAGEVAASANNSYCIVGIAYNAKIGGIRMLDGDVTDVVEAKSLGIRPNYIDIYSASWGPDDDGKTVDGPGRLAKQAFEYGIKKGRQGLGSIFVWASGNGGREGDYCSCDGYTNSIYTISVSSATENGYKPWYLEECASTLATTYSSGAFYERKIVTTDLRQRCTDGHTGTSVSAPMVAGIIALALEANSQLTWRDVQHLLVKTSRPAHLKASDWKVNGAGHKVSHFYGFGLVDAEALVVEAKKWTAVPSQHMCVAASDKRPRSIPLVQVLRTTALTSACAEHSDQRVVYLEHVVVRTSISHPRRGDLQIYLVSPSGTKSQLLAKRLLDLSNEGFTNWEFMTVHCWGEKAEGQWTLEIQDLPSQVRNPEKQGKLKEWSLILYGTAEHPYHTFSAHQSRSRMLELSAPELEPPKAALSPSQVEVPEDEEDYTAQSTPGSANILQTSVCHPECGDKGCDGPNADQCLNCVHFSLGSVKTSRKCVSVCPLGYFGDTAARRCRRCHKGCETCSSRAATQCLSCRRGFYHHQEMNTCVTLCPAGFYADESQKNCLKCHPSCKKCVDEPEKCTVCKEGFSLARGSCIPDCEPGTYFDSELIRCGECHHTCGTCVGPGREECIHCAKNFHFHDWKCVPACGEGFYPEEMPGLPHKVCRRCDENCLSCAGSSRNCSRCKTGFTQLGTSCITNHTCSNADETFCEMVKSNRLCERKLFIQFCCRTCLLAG
The test can be described thus: Inhibition of recombinant human PACE4 expressed in drosophila S2 cells using pyrGlu-Arg-Thr-Lys-Arg-7-amido-4-methylcoumarin as substrate after 60 mins by spectrofluorometry method. The test is classed as cell-based. The procedure, abridged: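 Human recombinant purified PACE4 at 2 units/100 µL (20.18 nM), in 20 mM BisTris pH 6.5, 1 mM CaCl2, 1.8 mg/mL BSA. Substrate 100 µM, KM 4.035 µM. Inhibitor 1 nM to 10 µM; 60 min at 37°C. Fluorescence ex 370 / em 460 nm. Ki by Morrison tight-binding equation; three independent experiments, mean ± SD.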

For test [2], the system named is DU-145. The test can be described thus: Antiproliferative activity against human DU145 cells assessed as reduction in metabolic activity after 72 hrs by MTT assay. As to conditions: DU-145, 72 h. The format is functional, cell-based. The essentials:
(§1)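 Cells kept at 37°C, 5% CO2 in RPMI 1640 (DU145 with 5% FBS, 1500 cells/well; LNCaP with 10% FBS, 2500 cells/well) on poly-L-lysine coated plates. Peptides added 24 h after plating in fresh serum medium at 0, 1, 10, 25, 50, 75, 100, 250 µM for 72 h. MTT 1 mg/mL final for 4 h; formazan dissolved in 2-propanol HCl. Signal normalised to water vehicle; IC50 from dose-response curves.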
On the technique in general: Tetrazolium dyes change colour on reduction, which living cells bring about.

Another test deals with LNCaP. The test can be described thus: Antiproliferative activity against human LNCAP cells assessed as reduction in metabolic activity after 72 hrs by MTT assay. The format is functional, cell-based. The essentials:
as §1

For the next test, the species on record is Homo sapiens. Nature of the test: Selectivity index, ratio of Ki for recombinant human furin expressed in drosophila S2 cells to Ki for recombinant human PACE4 expressed in drosophila S2 cells. The format is cell-based. The essentials: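 Ratio Ki(furin)/Ki(PACE4). […] PACE4 buffer was BisTris pH 6.5; furin buffer was HEPES pH 7.5, or BisTris pH 6.5 for His peptides. Ki fitted by Morrison equation from three independent experiments.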

The subject of test [3] is DU-145. Nature of the test: Antiproliferative activity against human DU145 cells assessed as reduction in metabolic activity at 25 to 100 uM after 72 hrs by MTT assay. The format is functional, cell-based. The essentials:
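First-pass MTT screen of each library peptide on DU145 cells (RPMI 1640, 5% FBS, 1500 cells/well, poly-L-lysine plates). Peptides added 24 h after seeding at 25, 50 and 100 µM in fresh serum medium for 72 h. MTT 1 mg/mL for 4 h; 2-propanol HCl solubilisation. Activity normalised to water vehicle. Mean ± SEM of at least two independent experiments.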

Furin, sequence (P09958 whole entry): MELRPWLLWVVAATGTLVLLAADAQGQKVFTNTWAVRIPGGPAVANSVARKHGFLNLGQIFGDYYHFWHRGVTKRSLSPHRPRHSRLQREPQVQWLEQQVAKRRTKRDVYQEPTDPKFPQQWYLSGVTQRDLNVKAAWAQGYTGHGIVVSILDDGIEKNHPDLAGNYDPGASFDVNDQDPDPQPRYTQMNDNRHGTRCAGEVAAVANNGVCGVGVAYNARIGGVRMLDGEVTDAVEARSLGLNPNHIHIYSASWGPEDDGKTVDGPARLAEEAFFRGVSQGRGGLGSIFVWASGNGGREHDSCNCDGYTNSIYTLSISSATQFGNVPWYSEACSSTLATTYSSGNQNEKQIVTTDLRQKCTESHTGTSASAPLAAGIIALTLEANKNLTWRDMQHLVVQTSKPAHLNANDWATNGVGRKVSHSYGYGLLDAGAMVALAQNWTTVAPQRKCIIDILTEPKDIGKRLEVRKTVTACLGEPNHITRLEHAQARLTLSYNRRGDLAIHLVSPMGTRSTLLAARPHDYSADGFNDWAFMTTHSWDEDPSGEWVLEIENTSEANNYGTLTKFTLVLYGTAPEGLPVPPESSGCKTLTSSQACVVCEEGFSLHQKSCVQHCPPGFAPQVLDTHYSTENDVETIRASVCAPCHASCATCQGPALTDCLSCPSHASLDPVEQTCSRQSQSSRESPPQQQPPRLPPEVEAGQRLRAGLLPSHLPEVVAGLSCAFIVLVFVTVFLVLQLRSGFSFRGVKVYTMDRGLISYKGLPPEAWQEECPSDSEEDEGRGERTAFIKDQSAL

As usually defined, the Ki is a measure of affinity in units of concentration, obtained from inhibition or displacement. As usually defined, the IC50 is the concentration that gives 50% inhibition. In the case of `CC[C@H](C)[C@H](NC(=O)[C@H](CC(C)C)NC(=O)[C@@H](CC(C)C)NC(C)=O)C(=O)N[C@H](C(=O)N[C@@H](CCCNC(=N)N)C(=O)N[C@H](C(=O)N[C@@H](CCCCN)C(=O)NCc1ccc(C(=N)N)cc1)C(C)C)[C@@H](C)CC`, the Ki on Furin amounted to 11.7 nM; in test [1] it was 14 nM. For the same molecule, the IC50 with DU-145 [2] amounted to 37000 nM; in the test on LNCaP it was 60000 nM. The Ratio Ki in the test listed under Homo sapiens was found to be 0.8.
As to `CC[C@H](C)[C@H](NC(=O)[C@H](CC(C)C)NC(=O)[C@H](CC(C)C)NC(C)=O)C(=O)N[C@H](C(=O)N[C@@H](CCCNC(=N)N)C(=O)N[C@H](C(=O)N[C@@H](CCCCN)C(=O)NCc1ccc(C(=N)N)cc1)C(C)C)[C@@H](C)CC`, the Ki at Furin came to 8.1 nM; in test [1] it was 9.8 nM. Besides, the IC50 in the test on DU-145 [2] turned out to be 20000 nM; in the test with LNCaP, 30000 nM. In the test filed under Homo sapiens, the Ratio Ki worked out at 0.8.
For `CC(=O)N[C@@H](CC(=O)O)C(=O)N[C@@H](CC(C)C)C(=O)N[C@@H](CC(C)C)C(=O)N[C@@H](CC(C)C)C(=O)N[C@@H](CCCNC(=N)N)C(=O)N[C@H](C(=O)N[C@@H](CCCCN)C(=O)NCc1ccc(C(=N)N)cc1)C(C)C` (Ac-DLLLRVK-{NH(4-amidinobenzyl)}), the Ki at Furin is 8 nM; in test [1] it was 12 nM. In addition, the IC50 was determined as 90000 nM in the test on DU-145 [2] and 40000 nM in the test with LNCaP. Moreover, the Ratio Ki in the test filed under Homo sapiens is 0.7.
With `CC(=O)N[C@@H](CCC(=O)O)C(=O)N[C@@H](CC(C)C)C(=O)N[C@@H](CC(C)C)C(=O)N[C@@H](CC(C)C)C(=O)N[C@@H](CCCNC(=N)N)C(=O)N[C@H](C(=O)N[C@@H](CCCCN)C(=O)NCc1ccc(C(=N)N)cc1)C(C)C` (Ac-ELLLRVK-{NH(4-amidinobenzyl)}), the results for the Ki (at Furin; in test [1]) were 7 nM and 8 nM, respectively. The IC50 with DU-145 [2] turned out to be 150000 nM; in the test on LNCaP it was 120000 nM. In addition, the Ratio Ki in the test listed under Homo sapiens worked out at 0.9.
For `CC(=O)N[C@@H](Cc1ccccc1)C(=O)N[C@@H](CC(C)C)C(=O)N[C@@H](CC(C)C)C(=O)N[C@@H](CC(C)C)C(=O)N[C@@H](CCCNC(=N)N)C(=O)N[C@H](C(=O)N[C@@H](CCCCN)C(=O)NCc1ccc(C(=N)N)cc1)C(C)C` (Ac-FLLLRVK-{NH(4-amidinobenzyl)}), the Ki (at Furin; in test [1]) was 9 nM throughout. The IC50 with DU-145 [2] was 30000 nM; in the test with LNCaP, 41000 nM. In addition, in the test filed under Homo sapiens, the Ratio Ki was 1.
Take `CC[C@H](C)[C@H](NC(C)=O)C(=O)N[C@@H](CC(C)C)C(=O)N[C@@H](CC(C)C)C(=O)N[C@@H](CC(C)C)C(=O)N[C@@H](CCCNC(=N)N)C(=O)N[C@H](C(=O)N[C@@H](CCCCN)C(=O)NCc1ccc(C(=N)N)cc1)C(C)C` (Ac-ILLLRVK-{NH(4-amidinobenzyl)}): the Ki (at Furin; in test [1]) was 5 nM throughout. Besides, the IC50 in the test on DU-145 [2] was determined as 27000 nM; in the test with LNCaP, 40000 nM. Besides, in the test listed under Homo sapiens, the Ratio Ki stood at 1.
As for `CC(=O)N[C@@H](CC(C)C)C(=O)N[C@@H](Cc1ccccc1)C(=O)N[C@@H](CC(C)C)C(=O)N[C@@H](CC(C)C)C(=O)N[C@@H](CCCNC(=N)N)C(=O)N[C@H](C(=O)N[C@@H](CCCCN)C(=O)NCc1ccc(C(=N)N)cc1)C(C)C` (Ac-LFLLRVK-{NH(4-amidinobenzyl)}), the Ki was found to be 7 nM on Furin and 8 nM in test [1]. For the same molecule, the IC50 is 36000 nM in the test on DU-145 [2] and 31000 nM with LNCaP. Besides, in the test filed under Homo sapiens, the Ratio Ki came out at 0.9.
The like results for `CC[C@H](C)[C@H](NC(=O)[C@H](CC(C)C)NC(C)=O)C(=O)N[C@@H](CC(C)C)C(=O)N[C@@H](CC(C)C)C(=O)N[C@@H](CCCNC(=N)N)C(=O)N[C@H](C(=O)N[C@@H](CCCCN)C(=O)NCc1ccc(C(=N)N)cc1)C(C)C` (Ac-LILLRVK-{NH(4-amidinobenzyl)}) were, in that order, 2 nM, 2.5 nM, 31000 nM, 40000 nM and 0.8.
Regarding `CC(=O)N[C@@H](CC(C)C)C(=O)N[C@H](C(=O)N[C@@H](CC(C)C)C(=O)N[C@@H](CC(C)C)C(=O)N[C@@H](CCCNC(=N)N)C(=O)N[C@H](C(=O)N[C@@H](CCCCN)C(=O)NCc1ccc(C(=N)N)cc1)C(C)C)C(C)C` (Ac-LVLLRVK-{NH(4-amidinobenzyl)}), the Ki (on Furin; in test [1]) was 2 nM in each case. Besides, the Ratio Ki in the test listed under Homo sapiens was 1. The result in the test on DU-145 [3] was inactive.
For `CC(=O)N[C@@H](CC(C)C)C(=O)N[C@@H](Cc1ccc(O)cc1)C(=O)N[C@@H](CC(C)C)C(=O)N[C@@H](CC(C)C)C(=O)N[C@@H](CCCNC(=N)N)C(=O)N[C@H](C(=O)N[C@@H](CCCCN)C(=O)NCc1ccc(C(=N)N)cc1)C(C)C` (Ac-LYLLRVK-{NH(4-amidinobenzyl)}), the values for the Ki (at Furin; in test [1]) were 3 nM and 4 nM, respectively. The Ratio Ki in the test filed under Homo sapiens stood at 0.8. Besides, the outcome with DU-145 [3] was inactive.
Regarding `CSCC[C@H](NC(C)=O)C(=O)N[C@@H](CC(C)C)C(=O)N[C@@H](CC(C)C)C(=O)N[C@@H](CC(C)C)C(=O)N[C@@H](CCCNC(=N)N)C(=O)N[C@H](C(=O)N[C@@H](CCCCN)C(=O)NCc1ccc(C(=N)N)cc1)C(C)C` (Ac-MLLLRVK-{NH(4-amidinobenzyl)}), the Ki (on Furin; in test [1]) was 6 nM throughout. Also, in the test filed under Homo sapiens, the Ratio Ki was 1. Besides, the result in the test with DU-145 [3] was inactive.
For `CC(=O)N[C@@H](CC(N)=O)C(=O)N[C@@H](CC(C)C)C(=O)N[C@@H](CC(C)C)C(=O)N[C@@H](CC(C)C)C(=O)N[C@@H](CCCNC(=N)N)C(=O)N[C@H](C(=O)N[C@@H](CCCCN)C(=O)NCc1ccc(C(=N)N)cc1)C(C)C` (Ac-NLLLRVK-{NH(4-amidinobenzyl)}), the Ki at Furin amounted to 3.1 nM; in test [1] it was 6 nM. Further, in the test listed under Homo sapiens, the Ratio Ki was determined as 0.5. The result with DU-145 [3] was inactive.
The like results for `CC(=O)N1CCC[C@H]1C(=O)N[C@@H](CC(C)C)C(=O)N[C@@H](CC(C)C)C(=O)N[C@@H](CC(C)C)C(=O)N[C@@H](CCCNC(=N)N)C(=O)N[C@H](C(=O)N[C@@H](CCCCN)C(=O)NCc1ccc(C(=N)N)cc1)C(C)C` (Ac-PLLLRVK-{NH(4-amidinobenzyl)}) were, in that order, 1.1 nM, 3 nM, 0.4 and “inactive”.
On the same counts, the results for `CC(=O)N[C@@H](CCCNC(=N)N)C(=O)N[C@@H](CC(C)C)C(=O)N[C@@H](CC(C)C)C(=O)N[C@@H](CC(C)C)C(=O)N[C@@H](CCCNC(=N)N)C(=O)N[C@H](C(=O)N[C@@H](CCCCN)C(=O)NCc1ccc(C(=N)N)cc1)C(C)C` (Ac-RLLLRVK-{NH(4-amidinobenzyl)}) are 1.1 nM, 0.6 nM, 1.8 and “inactive”.
